Laboratory results taken from ChEMBL document CHEMBL3414532 (J Med Chem, 2015).

Columns and labels:
[1] = target: T1, Human immunodeficiency virus type 1 reverse transcriptase (Human immunodeficiency virus 1, UniProt Q72547); experiment: Inhibition of HIV1 recombinant reverse transcriptase associated catalytically active RNase H domain assessed as reduction in DNA 3' end directed cleavage using HTS-2 RNA/DNA duplex substrate by fluorescence assay
[2] = target: T1, Human immunodeficiency virus type 1 reverse transcriptase; experiment: Inhibition of HIV1 recombinant reverse transcriptase associated catalytically active RNase H domain assessed as reduction in RNA 5' end directed cleavage using HTS-3 RNA/DNA duplex substrate by fluorescence assay
[3] = target: T1, Human immunodeficiency virus type 1 reverse transcriptase; experiment: Inhibition of reconstituted HIV1 RNase H using RNA/DNA duplex substrate by fluorescence assay
[4] = target: T1, Human immunodeficiency virus type 1 reverse transcriptase; experiment: Inhibition of HIV1 recombinant reverse transcriptase polymerase activity using [3H]TTP and poly(rA)-oligo(dT)16 substrate incubated for 20 mins by liquid scintillation spectrometry
Summary of the method: (§1)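 HIV RT (WT or NNRTI-resistant mutant, 10 nM) added to start reaction with 10 μM [3H]-TTP and 40 nM poly(rA)-oligo(dT)16 in 50 mM Tris-HCl pH 7.4, 60 mM KCl, 5 mM MgCl2; 20 min at 37 °C. Quenched with ice-cold 10% TCA/20 mM sodium pyrophosphate, glass-fiber filtered, washed with TCA and ethanol; incorporation counted by scintillation.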

[5] = target: Human immunodeficiency virus type 1 integrase (Human immunodeficiency virus 1, UniProt Q7ZJM1); experiment: Inhibition of HIV integrase pre-incubated for 10 mins before DNA substrate addition
Summary of the method: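 Strand transfer assay: 1 μM HIV integrase in 10 mM HEPES pH 7.5, 10% glycerol, 10 mM MnCl2, 1 mM DTT, with compound at 0.13–100 μM final in duplicate, preincubated 10 min at 25 °C. Started with biotin/Cy5-labelled oligo duplex, run 30 min at 37 °C, stopped with EDTA. Mean ± SD from at least three experiments.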

[6] = Selectivity index, ratio of IC50 for HIV integrase to IC50 for HIV1 recombinant reverse transcriptase associated catalytically active RNase H-mediated domain internal cleavage activity
[7] = tested on: Human immunodeficiency virus; experiment: Antiviral activity against HIV infected in human HeLa P4/R5 cells pre-incubated for 16 hrs before virus infection and measured 48 hrs post virus infection by fluorescence-based beta-galactosidase detection assay; type: functional, organism-based; settings: Human immunodeficiency virus 1, P4/R5
Summary of the method: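 P4R5 indicator cells (expressing CD4, CXCR4, CCR5 and an HIV LTR-driven β-galactosidase reporter) seeded at 5 × 10^3 per well in DMEM/10% FBS with puromycin (0.5 μg/mL). Drug added 16 h before HIV exposure, then 48 h further incubation. Single replication cycle; infection read by fluorescence-based β-galactosidase detection. Highest concentration tested 50 μM; values are averages of two determinations.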

[8] = Toxicity against human HeLa P4/R5 cells; type: cell-based
[9] = Therapeutic index, ratio of CC50 for human HeLa P4/R5 cells to EC50 for HIV infected in human HeLa P4/R5 cells; type: cell-based; settings: read-out: Ratio CC50/EC50
[10] = target: T1, Human immunodeficiency virus type 1 reverse transcriptase; experiment: Inhibition of HIV1 recombinant reverse transcriptase associated catalytically active RNase H domain assessed as reduction in internal cleavage using HTS-1 RNA/DNA duplex substrate by fluorescence assay
[11] = Inhibition of Moloney murine leukemia virus reverse transcriptase associated RNase H pre-incubated for 10 mins before HTS-1 RNA/DNA duplex substrate addition by fluorescence assay
Summary of the method: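 Preincubated 10 min at room temperature, then started with 100 nM HTS-1 duplex. IC50 at curve midpoint; duplicates, at least two experiments.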

Gag-Pol polyprotein = Gag-Pol polyprotein (Moloney murine leukemia virus isolate Shinnick, UniProt P03355); experiment: Inhibition of Moloney murine leukemia virus reverse transcriptase polymerase activity using Td100/Pd18 DNA-DNA substrate incubated for 30 mins by fluorescence assay
[12] = Inhibition of Escherichia coli RNase H pre-incubated for 10 mins before HTS-1 RNA/DNA duplex substrate addition by fluorescence assay
Summary of the method: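 E. coli RNase H at 4 nM with 6 mM MgCl2 and inhibitor at 1, 7 or 30 μM (2% DMSO final) in 50 mM Tris pH 7.8, 50 mM NaCl. Preincubated 10 min at room temperature, then started with 100 nM HTS-1 (fluorescein/Dabcyl RNA/DNA duplex). IC50 taken at curve midpoint; duplicates, at least two independent experiments.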

[13] = target: T2, Human immunodeficiency virus type 1 reverse transcriptase (Human immunodeficiency virus 1, UniProt Q72547, Y181C); experiment: Inhibition of HIV1 reverse transcriptase Y181C mutant associated RNase H domain activity assessed as reduction in internal cleavage using HTS-1 RNA/DNA duplex substrate by fluorescence assay
[14] = target: T2, Human immunodeficiency virus type 1 reverse transcriptase; experiment: Inhibition of HIV1 reverse transcriptase Y181C mutant polymerase activity using [3H]TTP and poly(rA)-oligo(dT)16 substrate incubated for 20 mins by liquid scintillation spectrometry; summary of the method: as §1
[15] = target: T3, Human immunodeficiency virus type 1 reverse transcriptase (Human immunodeficiency virus 1, UniProt Q72547, K103N/L100I); experiment: Inhibition of HIV1 reverse transcriptase L100I/K103N mutant associated RNase H domain activity assessed as reduction in internal cleavage using HTS-1 RNA/DNA duplex substrate by fluorescence assay
[16] = target: T3, Human immunodeficiency virus type 1 reverse transcriptase; experiment: Inhibition of HIV1 reverse transcriptase L100I/K103N mutant polymerase activity using [3H]TTP and poly(rA)-oligo(dT)16 substrate incubated for 20 mins by liquid scintillation spectrometry; summary of the method: as §1
[17] = target: T2, Human immunodeficiency virus type 1 reverse transcriptase; experiment: Inhibition of HIV1 reverse transcriptase Y181C mutant associated RNase H domain activity assessed as reduction in reduction in DNA 3' end directed cleavage using HTS-2 RNA/DNA duplex substrate by fluorescence assay
[18] = target: T3, Human immunodeficiency virus type 1 reverse transcriptase; experiment: Inhibition of HIV1 reverse transcriptase L100I/K103N mutant associated RNase H domain activity assessed as reduction in reduction in DNA 3' end directed cleavage using HTS-2 RNA/DNA duplex substrate by fluorescence assay

Human immunodeficiency virus type 1 integrase, sequence (Q7ZJM1 whole entry): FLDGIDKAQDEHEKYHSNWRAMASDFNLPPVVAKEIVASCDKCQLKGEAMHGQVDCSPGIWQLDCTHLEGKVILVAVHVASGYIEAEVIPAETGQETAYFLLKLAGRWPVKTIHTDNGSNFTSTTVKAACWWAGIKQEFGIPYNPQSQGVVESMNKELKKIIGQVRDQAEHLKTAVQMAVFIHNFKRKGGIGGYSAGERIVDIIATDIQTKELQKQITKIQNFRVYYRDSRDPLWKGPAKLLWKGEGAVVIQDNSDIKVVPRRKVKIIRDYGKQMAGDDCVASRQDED

Compound	IC50 [1]	IC50 [2]	IC50 [3]	IC50 [4]	IC50 [5]	Ratio IC50 [6]	EC50 [7]	CC50 ([8]; HeLa P4/R5 cells)	selectivity ratio [9]	IC50 [10]	IC50 [11]	IC50 (Gag-Pol polyprotein)	IC50 [12]	CC50 ([8]; p4/r5)	IC50 [13]	IC50 [14]	IC50 [15]	IC50 [16]	IC50 [17]	IC50 [18]
O=C1Cc2cc(Cc3ccc(F)cc3)ccc2C(=O)N1O	800 nM	1200 nM	500 nM	2300 nM	36000 nM	28	13000 nM	> 50000 nM	> 4	1300 nM										
O=C1Cc2cc(Cc3ccccc3)ccc2C(=O)N1O	1400 nM	1100 nM	1100 nM	1700 nM	3800 nM	2.9				1300 nM	> 30000 nM	3200 nM	6500 nM							
COc1ccc(-c2ccc(Cc3ccc4c(c3)CC(=O)N(O)C4=O)cc2)cc1							10000 nM													
COc1ccc(-c2ccc(Cc3ccc4c(c3)CC(=O)N(O)C4=O)cc2)cc1F	1800 nM	1200 nM	700 nM	1900 nM	> 100000 nM		13000 nM	> 50000 nM	> 4	2200 nM										
O=C1Cc2cc(Cc3ccc(-c4ccccc4)cc3)ccc2C(=O)N1O	600 nM	900 nM	500 nM		> 100000 nM		3000 nM			800 nM	> 30000 nM		3400 nM	50000 nM						
O=C1Cc2cc(Cc3ccc(-c4cccs4)cc3)ccc2C(=O)N1O	2000 nM	2700 nM	700 nM	1500 nM	> 100000 nM		13000 nM	> 50000 nM	> 4	2700 nM										
O=C1Cc2cc(Cc3ccc(Cl)cc3)ccc2C(=O)N1O					4400 nM						> 30000 nM									
O=C1Cc2cc(Cc3ccc(C(F)(F)F)cc3)ccc2C(=O)N1O	1100 nM	2000 nM	1200 nM		> 100000 nM		6200 nM			1500 nM	> 30000 nM			50000 nM						
NC(=O)c1ccc(-c2ccc(Cc3ccc4c(c3)CC(=O)N(O)C4=O)cc2)cc1			1500 nM																	
O=C1Cc2cc(Cc3ccc(-c4ccncc4)cc3)ccc2C(=O)N1O			800 nM								> 30000 nM		4000 nM							
NS(=O)(=O)c1ccc(-c2ccc(Cc3ccc4c(c3)CC(=O)N(O)C4=O)cc2)cc1	500 nM	500 nM	400 nM	500 nM	3600 nM	9				400 nM	> 30000 nM	2400 nM	2500 nM		200 nM	300 nM	400 nM	200 nM	300 nM	300 nM
O=C1Cc2cc(Cc3ccc(C4CC4)cc3)ccc2C(=O)N1O	800 nM	900 nM	900 nM		3800 nM					600 nM	> 30000 nM									
CS(=O)(=O)c1ccc(-c2ccc(Cc3ccc4c(c3)CC(=O)N(O)C4=O)cc2)cc1											> 30000 nM		7200 nM							
N#Cc1ccc(-c2ccc(Cc3ccc4c(c3)CC(=O)N(O)C4=O)cc2)cc1	900 nM	900 nM	500 nM		> 100000 nM		13000 nM	> 50000 nM		900 nM	> 30000 nM		3200 nM							
O=C1Cc2cc(Cc3ccc(-c4ccc(F)cc4F)cc3)ccc2C(=O)N1O	900 nM	1400 nM	700 nM	2000 nM	> 100000 nM		13000 nM	> 50000 nM	> 4	1500 nM										
O=C1Cc2cc(Cc3ccc(-c4ccc(F)cc4)cc3)ccc2C(=O)N1O	4900 nM	5000 nM	2800 nM		> 100000 nM		10000 nM			5400 nM	> 30000 nM		2900 nM							
